In ChEMBL document CHEMBL1144713, “New selective inhibitors of steroid 11beta-hydroxylation in the adrenal cortex. Synthesis and structure-activity relationship of potent etomidate analogues” (J Med Chem, 2008):

How the values were obtained:
[1] = (§1) Displacement of [131I]IMTO from CYP450c 11 in Wistar rat adrenal membrane; assay type: cell membranes
In short: (§2)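 Crude membranes from whole adrenals of adult male Wistar rats, homogenized in 10 mM K2HPO4/10 mM HEPES pH 7.1 and washed; 0.06–0.1 mg original tissue per vial. Competitors at 0.1 nM–300 µM with 2 nM 131I-IMTO (carrier added) in buffer containing 150 mM NaCl, 23 °C, 20–30 min. Filtration, γ counting. Nonspecific binding with 10 µM ETO. IC50 and Hill coefficient from curve fit, mean ± SD.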

Rattus norvegicus = organism: Rattus norvegicus; assay: as §1; assay type: cell membranes; in short: as §2
[2] = Inhibition on cortisol secretion in human NCI-H295 cells after 48 hrs; assay type: functional, cell-based; details: for IC50: Homo sapiens, NCI-H295, 48 h
In short: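 NCI-h295 adrenocortical cells grown in RPMI 1640 with insulin, transferrin, selenium and 5% FCS. Compounds at 10 nM–100 µM added to 1 million cells/mL for 48 h, in triplicate. Supernatant cortisol measured by RIA and expressed as percent of control, with control from six uninhibited determinations. IC50 derived from these percentages.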

| SMILES | IC50 [1] [nM] | logIC50 (Rattus norvegicus) | logIC50 [2] | IC50 [2] [nM] |
| --- | --- | --- | --- | --- |
| COC(=O)c1cncn1[C@H](C)c1ccc(I)cc1 [IODOMETOMIDATE I-123, R-] | 8.98 | 0.954 | 0.84 | 6.95 |
| COC(=O)c1cncn1[C@@H](C)c1ccccc1 | 492 | 2.69 | 2.77 | 593 |
| COC(=O)c1cncn1[C@H](C)c1ccccc1 | 3.69 | 0.57 | 1.14 | 13.9 |
| CC(C)OC(=O)c1cncn1[C@H](C)c1ccccc1 | 1.42 | – | – | – |
| CON(C)C(=O)c1cncn1[C@H](C)c1ccccc1 | 14 | 1.18 | 1.45 | 19.5 |
| CC[C@H](c1ccccc1)n1cncc1C(=O)OC | 6.23 | – | – | – |
| COC(=O)c1cncn1[C@H](C)c1cccc(I)c1 | 4.44 | – | – | – |
| CCOC(=O)c1cncn1[C@H](C)c1ccc(I)cc1 | 4.37 | – | – | – |
| CCCOC(=O)c1cncn1[C@H](C)c1ccccc1 | 2.89 | – | – | – |
| CC(=O)c1cncn1[C@H](C)c1ccccc1 | 59.8 | 1.78 | 1.96 | 59 |
| COC(=O)c1cncn1[C@H](C)c1cccnc1 | 20.7 | 1.32 | 1.72 | 52.2 |
| COC(=O)c1cncn1[C@@H]1CCc2ccccc21 | 3.26 | – | – | – |
| C[C@H](c1ccccc1)n1cncc1C(=O)O | 123000 | – | – | – |
| COC(=O)c1cncn1Cc1ccccc1 | 28.8 | 1.46 | 1.51 | 32.1 |
| COC(=O)c1cncn1[C@H](C)c1ccc(C)cc1 | 3.58 | – | – | – |
| CCOC(=O)c1cncn1[C@H](C)c1ccccc1 [ETOMIDATE] | 1.08 | 0.033 | 0.66 | 4.57 |
| C[C@H](c1ccccc1)n1cncc1C(=O)OCCF | 2.89 | 0.46 | 1.11 | 8.92 |
| COC(=O)c1cncn1[C@H](C)c1ccc(CO)cc1 | 3.29 | – | – | – |
| COC(=O)c1cncn1[C@H](C)c1ccc(Br)cc1 | 8.95 | – | – | – |
| CNC(=O)c1cncn1[C@H](C)c1ccccc1 | 215 | 2.33 | 2.21 | 135 |
| COC(=O)c1cncn1Cc1cccnc1 | 870 | – | – | – |
